The source made the active and inactive calls. No cut-off for these calls is given here.
Biological target: Putative P2Y purinoceptor 10 (Mus musculus) (UniProt Q8BFU7)
Experiment: Agonist activity at mouse P2Y10 receptor expressed in McA-RH7777 cells assessed as actin stress fiber formation at 1 uM after 30 mins by confocal microscopy
Format: cell-based
How it was run: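 McA-RH7777 cells stably expressing mouse P2Y10, or mock retrovirus-infected, were grown on collagen I and serum-starved 1 h. They were stimulated with 1 μM compound in serum-free DMEM containing 0.01% fatty-acid-free BSA. […] F-actin fibers were imaged by confocal microscopy.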

Sequence of Putative P2Y purinoceptor 10 (Mus musculus) (Q8BFU7 whole entry): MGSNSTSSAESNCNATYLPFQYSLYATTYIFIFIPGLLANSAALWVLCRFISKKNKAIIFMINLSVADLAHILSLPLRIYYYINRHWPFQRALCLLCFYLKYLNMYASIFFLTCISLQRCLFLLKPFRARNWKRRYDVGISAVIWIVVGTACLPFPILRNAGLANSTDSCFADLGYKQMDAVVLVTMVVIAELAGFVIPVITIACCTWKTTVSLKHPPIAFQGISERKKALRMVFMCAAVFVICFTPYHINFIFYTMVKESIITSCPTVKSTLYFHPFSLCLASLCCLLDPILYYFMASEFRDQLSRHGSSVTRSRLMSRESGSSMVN

Row | Activity | Compound
1 | Active | CCCCCCCCCCCOc1ccccc1CCC(=O)OCCCOP(=O)(O)OC[C@H](N)C(=O)O
2 | Active | CCCCCCCCCCCOc1ccccc1CCC(=O)OCC(F)(F)COP(=O)(O)OC[C@H](N)C(=O)O
3 | inactive | CCCCCCCCCCCOc1cccc(CCC(=O)NC[C@@H](O)COP(=O)(O)O[C@@H](C)[C@H](N)C(=O)O)c1

Row | Compound | Activity
4 | CCCCCCCC/C=C\CCCCCCCC(=O)OC[C@@H](O)COP(=O)(O)OC[C@H](N)C(=O)O | Active

From ChEMBL document CHEMBL3576865, “Structure-activity relationships of lysophosphatidylserine analogs as agonists of G-protein-coupled receptors GPR34, P2Y10, and GPR174” (J Med Chem, 2015)
